Measured values taken from ChEMBL document CHEMBL1145471, “Small molecule regulators of autophagy identified by an image-based high-throughput screen” (Proc Natl Acad Sci U S A, 2007).

Legend:
Type in all cases: functional
[1] = system: H4; assay: Increase in long-lived protein degradation in human H4 cells after 1 hr relative to control; design: concentration or dose not given beside the values
[2] = system: H4; assay: Increase in light chain 3-GFP+ autophagosome vesicle intensity per cell in human H4 cells at 6.0 uM after 24 hrs by high throughput fluorescence microscopy relative to control
Method in brief: (§1)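 H4 cells stably expressing LC3-GFP, seeded in 96-well plates and exposed to compound for 24 h; fixed in 4% paraformaldehyde, nuclei stained with 3 μg/ml DAPI. Automated fluorescence microscopy scored number, size and intensity of LC3-GFP spots; values expressed relative to DMSO-treated wells, rapamycin positive control. Triplicate wells, mean ± SD; experiments repeated three times.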

[3] = system: H4; assay: Increase in light chain 3-GFP+ autophagosome vesicle number per cell in human H4 cells at 6.0 uM after 24 hrs by high throughput fluorescence microscopy relative to control
Method in brief: (§2)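 H4 cells stably expressing LC3-GFP, kept in DMEM/10% FBS at 37°C, 5% CO2, were seeded in 96-well plates and exposed to compound for 24 h. Cells were then fixed in 4% paraformaldehyde and stained with 3 μg/ml DAPI. Automated fluorescence microscopy scored the number, size and intensity of LC3-GFP spots. Values are percent of DMSO wells, in triplicate, mean ± SD. Rapamycin served as positive control.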

[4] = system: H4; assay: Increase in long-lived protein degradation in human H4 cells after 4 hrs relative to control; design: concentration or dose not given beside the values
[5] = system: H4; assay: Decrease in FYVE-RFP+ vesicle intensity per cell in human H4 cells after 4 hrs relative to control; design: concentration or dose not given beside the values; scale not given: the % may be the effect or the level left
Method in brief: (§3)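 H4 cells stably expressing FYVE-RFP (H4-FYVE), grown in DMEM with 10% FBS, penicillin/streptomycin and 2 mM L-glutamine at 37°C, 5% CO2, seeded in 96-well plates and exposed to compound. Fixed in 4% paraformaldehyde, nuclei stained with 3 μg/ml DAPI, FYVE-RFP+ vesicles quantified by high-throughput fluorescence microscopy against DMSO control. Triplicate wells, mean ± SD.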

[6] = system: H4; assay: Increase in long-lived protein degradation in human H4 cells after 24 hrs relative to control; design: concentration or dose not given beside the values
[7] = system: H4; assay: Increase in long-lived protein degradation in human H4 cells after 2 hrs relative to control; design: concentration or dose not given beside the values
[8] = system: H4; assay: Decrease in FYVE-RFP+ vesicle intensity per cell in human H4 cells after 2 hrs relative to control; design: concentration or dose not given beside the values; scale not given: the % may be the effect or the level left; method in brief: as §3
[9] = system: H4; assay: Increase in light chain 3-GFP+ autophagosome vesicle area per cell in human H4 cells at 6.0 uM after 24 hrs by high throughput fluorescence microscopy relative to control; method in brief: as §1
[10] = system: H4; assay: Induction of light chain 3-GFP level in human H4 cells at 6.0 uM after 24 hrs by high throughput fluorescence microscopy relative to control; method in brief: as §2
[11] = system: H4; assay: Decrease in FYVE-RFP+ vesicle intensity per cell in human H4 cells after 8 hrs relative to control; design: concentration or dose not given beside the values; scale not given: the % may be the effect or the level left; method in brief: as §3
[12] = system: H4; assay: Induction of light chain 3-GFP level in human H4 cells at 5.2 uM after 24 hrs by high throughput fluorescence microscopy relative to control
Method in brief: (§4)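 H4 cells stably expressing LC3-GFP, grown in DMEM with 10% FBS, penicillin/streptomycin and 2 mM L-glutamine at 37°C, 5% CO2. Cells were seeded in 96-well plates and exposed to library compounds at 3–12 μM for 24 h, then fixed in 4% paraformaldehyde and stained with 3 μg/ml DAPI. LC3-GFP spot number, size and intensity were measured by high-throughput fluorescence microscopy and expressed relative to DMSO. Triplicates, mean ± SD.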

[13] = system: H4; assay: Increase in light chain 3-GFP+ autophagosome vesicle area per cell in human H4 cells at 5.2 uM after 24 hrs by high throughput fluorescence microscopy relative to control
Method in brief: (§5)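 H4 cells stably expressing LC3-GFP, seeded in 96-well plates and exposed to compound for 24 h; screening concentrations were 3–12 μM, with rapamycin 0.22 μM and bafilomycin A1 0.40 μM. Cells fixed in 4% paraformaldehyde and stained with 3 μg/ml DAPI. Number, size and intensity of LC3-GFP spots measured by high-throughput fluorescence microscopy and expressed as percent of DMSO-treated wells. Rapamycin was the positive control. Triplicate wells, mean ± SD; experiments repeated three times.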

[14] = system: H4; assay: Effect on FYVE-RFP+ vesicle intensity per cell in human H4 cells after 2 hrs relative to control; design: concentration or dose not given beside the values; method in brief: as §3
[15] = system: H4; assay: Increase in light chain 3-GFP+ autophagosome vesicle number per cell in human H4 cells at 5.2 uM after 24 hrs by high throughput fluorescence microscopy relative to control
Method in brief: (§6)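 H4 cells stably expressing LC3-GFP were grown in DMEM with 10% FBS and 2 mM L-glutamine at 37°C, 5% CO2. They were exposed to each compound for 24 h, with DMSO as negative and rapamycin as positive control. Cells were then fixed in 4% paraformaldehyde and stained with 3 μg/ml DAPI. High-throughput fluorescence imaging scored LC3-GFP spot number, size and intensity, expressed relative to DMSO. Mean ± SD of triplicates; experiments repeated three times.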

[16] = system: H4; assay: Increase in light chain 3-GFP+ autophagosome vesicle intensity per cell in human H4 cells at 5.2 uM after 24 hrs by high throughput fluorescence microscopy relative to control; method in brief: as §6
[17] = system: H4; assay: Effect on FYVE-RFP+ vesicle intensity per cell in human H4 cells after 4 hrs relative to control; design: concentration or dose not given beside the values; method in brief: as §3
[18] = system: H4; assay: Effect on FYVE-RFP+ vesicle intensity per cell in human H4 cells after 8 hrs relative to control; design: concentration or dose not given beside the values; method in brief: as §3
[19] = system: H4; assay: Increase in light chain 3-GFP+ autophagosome vesicle area per cell in human H4 cells at 6.2 uM after 24 hrs by high throughput fluorescence microscopy relative to control; method in brief: as §5
[20] = system: H4; assay: Increase in light chain 3-GFP+ autophagosome vesicle intensity per cell in human H4 cells at 6.2 uM after 24 hrs by high throughput fluorescence microscopy relative to control; method in brief: as §6
[21] = system: H4; assay: Induction of light chain 3-GFP level in human H4 cells at 6.2 uM after 24 hrs by high throughput fluorescence microscopy relative to control; method in brief: as §4
[22] = system: H4; assay: Increase in light chain 3-GFP+ autophagosome vesicle number per cell in human H4 cells at 6.2 uM after 24 hrs by high throughput fluorescence microscopy relative to control; method in brief: as §6
[23] = system: H4; assay: Increase in light chain 3-GFP+ autophagosome vesicle number per cell in human H4 cells at 6.9 uM after 24 hrs by high throughput fluorescence microscopy relative to control; method in brief: as §6
[24] = system: H4; assay: Increase in light chain 3-GFP+ autophagosome vesicle area per cell in human H4 cells at 6.9 uM after 24 hrs by high throughput fluorescence microscopy relative to control; method in brief: as §5
[25] = system: H4; assay: Increase in light chain 3-GFP+ autophagosome vesicle intensity per cell in human H4 cells at 6.9 uM after 24 hrs by high throughput fluorescence microscopy relative to control; method in brief: as §6
[26] = system: H4; assay: Induction of light chain 3-GFP level in human H4 cells at 6.9 uM after 24 hrs by high throughput fluorescence microscopy relative to control; method in brief: as §4

Compound | Activity [1] [%] | Activity [4] [%] | Activity [5] [%] | Activity [6] [%] | Activity [7] [%] | Activity [8] [%] | Activity [11] [%] | Activity [12] [%] | Activity [13] [%] | Activity [15] [%] | Activity [16] [%] | further results
CC1(C)C(C=C(Cl)Cl)C1C(=O)OC(C#N)c1cccc(Oc2ccccc2)c1 (stereo not drawn) [ALPHA-CYPERMETHRIN] | 94.75 | 98.36 | 29.13 | 103.75 | 95.28 | 33.75 | 58.22 |  |  |  |  | Activity [2]: 208.14%; Activity [3]: 174.74%; Activity [9]: 200.12%; Activity [10]: 97.45%
CN(CCc1ccc(Cl)c(Cl)c1)CC(O)COc1ccc(NS(C)(=O)=O)cc1 (stereo unspecified) | 95.15 | 91.75 |  | 96.25 | 86.27 |  |  | 135.28 | 192.05 | 166.24 | 222.83 | Activity [14]: 68.06%; Activity [17]: 71.97%; Activity [18]: 66.35%
COc1ccc(CCCOC(Cn2ccnc2)c2ccc(OC)cc2)cc1 (stereo unspecified) |  |  |  |  |  |  |  |  |  |  |  | Activity [19]: 209.11%; Activity [20]: 285.59%; Activity [21]: 42.96%; Activity [22]: 179.88%
Fc1ccc(C(c2ccc(F)cc2)N2CCN(C/C=C/c3ccccc3)CC2)cc1 [FLUNARIZINE] | 97.33 | 93.65 | 44.48 | 113.6 | 107.1 | 53.92 | 48.6 | 104.67 | 179.26 | 155.03 | 203.66 | 
O=S(=O)(c1cccc2c(Cl)cccc12)N1CCCNCC1 |  |  |  |  |  |  |  |  |  |  |  | Activity [23]: 210.65%; Activity [24]: 272.31%; Activity [25]: 447.81%; Activity [26]: 82.33%
O=c1cc(N2CCOCC2)oc2c(-c3ccccc3)cccc12 [LY-294002] |  |  | 14.79 |  |  | 24.99 | 11.09 |  |  |  |  | 
CC(C)[C@@H](O)CC[C@@H](C)[C@H]1CC[C@H]2[C@@H]3CC=C4C[C@@H](O)CC[C@]4(C)[C@H]3CC[C@]12C | 125.06 | 89.7 | 38.32 | 106.22 | 105.76 | 38.02 | 38.51 |  |  |  |  | Activity [19]: 299.59%; Activity [20]: 648.9%; Activity [21]: 108.2%; Activity [22]: 220.93%
CCCC[C@@H](C=O)NC(=O)[C@H](CC(C)C)NC(=O)OCc1ccccc1 [CALPEPTIN] | 73.3 | 78.67 | 63.28 | 81.62 | 68.3 | 58.44 | 61.02 |  |  |  |  | Activity [23]: 177.07%; Activity [24]: 207.34%; Activity [25]: 232.89%; Activity [26]: 128.87%
CC(/C=C/C(=O)NO)=C\[C@@H](C)C(=O)c1ccc(N(C)C)cc1 [TRICHOSTATIN] |  |  |  |  |  |  |  | 40.15 | 864.85 | 636.52 | 1649.69 | 
C=C[C@H]1CN2CC[C@H]1C[C@H]2[C@H](O)c1ccnc2ccc(OC)cc12 [QUININE] | 94.35 | 99.32 |  | 103.56 | 110.94 |  |  |  |  |  |  | Activity [23]: 146.94%; Activity [24]: 160.38%; Activity [25]: 165.01%; Activity [14]: 70.35%; Activity [17]: 78.03%; Activity [18]: 60.7%; Activity [26]: 115.16%
O=C1Nc2ccccc2/C1=C1/Nc2ccccc2C1=O [INDIRUBIN] | 105.91 | 95.3 | 35.1 | 100.5 | 94.5 | 73.16 | 59.18 |  |  |  |  | 
CC(C)COCC(CN(Cc1ccccc1)c1ccccc1)N1CCCC1 (stereo unspecified) [BEPRIDIL] | 101.9 | 98.78 | 45.17 | 117.59 | 112.64 | 65.27 | 35.94 |  |  |  |  | Activity [19]: 160.34%; Activity [20]: 168.39%; Activity [21]: 111.92%; Activity [22]: 144.05%
C=C1[C@@H](C)[C@H]2[C@H](Cc3ccccc3)NC(=O)[C@]23OC(=O)/C=C/[C@H](O)CCC[C@@H](C)C/C=C/[C@H]3[C@@H]1O [CYTOCHALASIN B] |  |  |  |  |  |  |  | 30.58 | 247.77 | 208.73 | 286.43 | 
CC[C@H]1[C@@H]2C=C[C@H]3[C@@H](C[C@H]4/C=C/C(=O)C5=C[C@H](CCCNC(=O)/C=C\C[C@H]34)NC5=O)[C@H]2C[C@H]1C [IKARUGAMYCIN] |  |  |  |  |  |  |  | 50.16 | 107.27 | 75.79 | 172.85 | 
CC1(C)[C@@H](O)C[C@H]2[C@](C)(O)[C@@H]3CC[C@@H]4[C@@H](O)[C@@]3(C[C@@H](O)[C@@]21O)C[C@@]4(C)O [GRAYANOTOXIN III] | 95.81 | 90.49 | 39.37 | 91.03 | 96.23 | 45.44 | 39.83 |  |  |  |  | Activity [2]: 210.65%; Activity [3]: 130.17%; Activity [9]: 154.31%; Activity [10]: 129.36%
COc1ccc(CCN(C)CCC[C@](C#N)(c2ccc(OC)c(OC)c2)C(C)C)cc1OC [VERAPAMIL] | 103.33 | 97.84 |  | 94.39 | 114.92 |  |  | 132.44 | 200.63 | 168.55 | 238.6 | 
